Activity calls are given as the source filed them. The calls are words filed in the database; no cut-off is given here. Non-standard residues stand in square brackets, D forms with d. Residues, ends and D or L forms follow the SMILES beside them. 3Pal = N[C@@H](Cc1cccnc1)C(=O)O; Aib = CC(C)(N)C(=O)O

A short description of series [1]: Aqueous solubility of the compound in PBS assessed as precipitate formation at pH 7 after 1 hr. Conditions: buffer, pH 7, 1 h.
Series [2] can be described thus: Aqueous solubility of the compound in PBS at 1 to 10 mg/ml assessed as precipitate formation at pH 7 at 4 degC after 7 days. The series is classed as physicochemical. The settings on record: buffer, pH 7, 168 h.
Series [3] concerns Rattus norvegicus. Kind of series: Antihypoglycemic activity in lean Wistar rat assessed as prevention of insulin-induced glucose reduction at 15 nmol/kg, ip after 30 mins by glucometer. The series is classed as functional, organism-based. In outline:
(§1)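 Lean rats received a fixed insulin dose chosen to induce hypoglycemia, together with peptide or vehicle. Blood glucose was followed for 60 min after administration. Groups were compared by one-way ANOVA with Dunnett's test against the insulin group, with P < 0.05 taken as significant.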

The test system of series [4] is Rattus norvegicus. Kind of series: Hyperglycemic activity in lean Wistar rat assessed as elevation of plasma glucose levels at 10 nmol/kg, ip after 120 mins in absence of insulin by glucometer. Type of series: functional, organism-based.
Series [5] deals with Rattus norvegicus. Kind of series: Antihypoglycemic activity in lean Wistar rat assessed as prevention of insulin-induced glucose reduction at 15 nmol/kg, ip after 60 mins by glucometer. The series is classed as functional, organism-based. The method, boiled down:
as §1

The test system of the next series is Sus scrofa. Kind of series: Antihypoglycemic activity in diabetic Yucatan pig assessed as prevention of insulin detemir-induced blood glucose reduction at 10 nmol/kg, sc administered 240 mins post insulin detemir challenge measured during compound dosing by glucometer.
In series [6] the target is Glucagon receptor (Homo sapiens) (UniProt P47871). Kind of series: Activation of glucagon receptor (unknown origin) transfected in HEK293 cells co-transfected with luciferase reporter gene linked CRE element assessed as compound EC50 preincubated in PBS buffer for 4 weeks at elevated temperature and pH 7 followed by protein addition measured after 5 hrs in presence of luclite substrate by liquid scintillation counting relative to control. The series is classed as functional, cell-based. The method, boiled down: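 Analog incubated at 2.0 mg/mL in 50 mM sodium phosphate, 150 mM NaCl at pH 7 (also pH 5, 6), 37 °C, stirred at 200 rpm for 1 and 4 weeks. T=0 reference kept at -45 °C. […] Cells exposed to serial dilutions for 5 h at 37 °C, then LucLite luminescence read. Reported as percent change in EC50.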
Sequence of Glucagon receptor (Homo sapiens) (P47871 whole entry): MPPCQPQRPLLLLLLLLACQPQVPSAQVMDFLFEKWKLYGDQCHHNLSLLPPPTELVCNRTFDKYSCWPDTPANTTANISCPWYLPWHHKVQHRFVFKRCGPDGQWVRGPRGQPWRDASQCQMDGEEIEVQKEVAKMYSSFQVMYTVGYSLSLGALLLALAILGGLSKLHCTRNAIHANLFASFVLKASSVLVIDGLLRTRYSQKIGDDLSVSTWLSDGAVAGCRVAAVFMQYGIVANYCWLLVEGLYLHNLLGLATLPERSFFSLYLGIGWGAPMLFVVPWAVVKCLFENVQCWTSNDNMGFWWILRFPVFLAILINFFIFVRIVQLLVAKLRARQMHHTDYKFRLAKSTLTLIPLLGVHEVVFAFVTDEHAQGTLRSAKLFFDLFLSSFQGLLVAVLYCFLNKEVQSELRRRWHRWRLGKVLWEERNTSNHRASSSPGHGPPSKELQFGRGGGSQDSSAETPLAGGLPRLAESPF
For orientation: In a reporter assay the amount or activity of a reporter protein is the signal.

Turning to `CSCC[C@H](NC(=O)[C@H](CC(C)C)NC(=O)[C@H](Cc1c[nH]c2ccccc12)NC(=O)[C@H](CCC(N)=O)NC(=O)[C@@H](NC(=O)[C@H](Cc1ccccc1)NC(=O)[C@H](CC(=O)O)NC(=O)[C@H](CCC(N)=O)NC(=O)[C@H](C)NC(=O)[C@H](CCCNC(=N)N)NC(=O)[C@H](CCCNC(=N)N)NC(=O)C(C)(C)NC(=O)[C@H](CC(=O)O)NC(=O)[C@H](CC(C)C)NC(=O)[C@H](Cc1cccnc1)NC(=O)[C@H](CCCCN)NC(=O)[C@H](CO)NC(=O)[C@H](Cc1ccc(O)cc1)NC(=O)[C@H](CC(=O)O)NC(=O)[C@H](CO)NC(=O)[C@@H](NC(=O)[C@H](Cc1ccccc1)NC(=O)[C@@H](NC(=O)CNC(=O)[C@H](CCC(N)=O)NC(=O)[C@H](CO)NC(=O)[C@@H](N)Cc1cnc[nH]1)[C@@H](C)O)[C@@H](C)O)C(C)C)C(=O)N[C@@H](CC(N)=O)C(=O)N[C@H](C(=O)O)[C@@H](C)O`, in series [1], the solubility (usually how much of the substance goes into solution per volume) was > 1 mg/mL.

With `CSCC[C@H](NC(=O)[C@H](CC(C)C)NC(=O)[C@H](Cc1c[nH]c2ccccc12)NC(=O)[C@H](CCC(N)=O)NC(=O)[C@@H](NC(=O)[C@H](Cc1ccccc1)NC(=O)[C@H](CC(=O)O)NC(=O)[C@H](CCC(N)=O)NC(=O)[C@H](C)NC(=O)[C@H](CCCNC(=N)N)NC(=O)[C@H](CCCNC(=N)N)NC(=O)C(C)(C)NC(=O)[C@H](CC(=O)O)NC(=O)[C@H](CC(C)C)NC(=O)[C@H](Cc1cccnc1)NC(=O)[C@H](CCCCN)NC(=O)[C@H](CO)NC(=O)[C@H](Cc1cccnc1)NC(=O)[C@H](CC(=O)O)NC(=O)[C@H](CO)NC(=O)[C@@H](NC(=O)[C@H](Cc1ccccc1)NC(=O)[C@@H](NC(=O)CNC(=O)[C@H](CCC(N)=O)NC(=O)[C@H](CO)NC(=O)[C@@H](N)Cc1cnc[nH]1)[C@@H](C)O)[C@@H](C)O)C(C)C)C(=O)N[C@@H](CC(N)=O)C(=O)N[C@H](C(=O)O)[C@@H](C)O`, the solubility in series [1] is > 15 mg/mL.

Turning to `CSCC[C@H](NC(=O)[C@H](CC(C)C)NC(=O)[C@H](Cc1c[nH]c2ccccc12)NC(=O)[C@H](CCC(N)=O)NC(=O)[C@@H](NC(=O)[C@H](Cc1ccccc1)NC(=O)[C@H](CC(=O)O)NC(=O)[C@H](CCC(N)=O)NC(=O)[C@H](C)NC(=O)[C@H](CCCNC(=N)N)NC(=O)[C@H](CCCNC(=N)N)NC(=O)C(C)(C)NC(=O)[C@H](CC(=O)O)NC(=O)[C@H](CC(C)C)NC(=O)[C@H](Cc1ccncc1)NC(=O)[C@H](CCCCN)NC(=O)[C@H](CO)NC(=O)[C@H](Cc1ccncc1)NC(=O)[C@H](CC(=O)O)NC(=O)[C@H](CO)NC(=O)[C@@H](NC(=O)[C@H](Cc1ccccc1)NC(=O)[C@@H](NC(=O)CNC(=O)[C@H](CCC(N)=O)NC(=O)[C@H](CO)NC(=O)[C@@H](N)Cc1cnc[nH]1)[C@@H](C)O)[C@@H](C)O)C(C)C)C(=O)N[C@@H](CC(N)=O)C(=O)N[C@H](C(=O)O)[C@@H](C)O`, the solubility in series [1] was > 15 mg/mL; in series [2], “Soluble”.

Take `CSCC[C@H](NC(=O)[C@H](CC(C)C)NC(=O)[C@H](Cc1c[nH]c2ccccc12)NC(=O)[C@H](CCC(N)=O)NC(=O)[C@@H](NC(=O)[C@H](Cc1cccnc1)NC(=O)[C@H](CC(=O)O)NC(=O)[C@H](CCC(N)=O)NC(=O)[C@H](C)NC(=O)[C@H](CCCNC(=N)N)NC(=O)[C@H](CCCNC(=N)N)NC(=O)C(C)(C)NC(=O)[C@H](CC(=O)O)NC(=O)[C@H](CC(C)C)NC(=O)[C@H](Cc1cccnc1)NC(=O)[C@H](CCCCN)NC(=O)[C@H](CO)NC(=O)[C@H](Cc1cccnc1)NC(=O)[C@H](CC(=O)O)NC(=O)[C@H](CO)NC(=O)[C@@H](NC(=O)[C@H](Cc1cccnc1)NC(=O)[C@@H](NC(=O)CNC(=O)[C@H](CCC(N)=O)NC(=O)[C@H](CO)NC(=O)[C@@H](N)Cc1cnc[nH]1)[C@@H](C)O)[C@@H](C)O)C(C)C)C(=O)N[C@@H](CC(N)=O)C(=O)N[C@H](C(=O)O)[C@@H](C)O` (H-HSQGT[3Pal]TSD[3Pal]SK[3Pal]LD[Aib]RRAQD[3Pal]VQWLMNT-OH): the solubility in series [1] was > 15 mg/mL; in series [2] it was “Soluble”.

Regarding `CSCC[C@H](NC(=O)[C@H](CC(C)C)NC(=O)[C@H](Cc1c[nH]c2ccccc12)NC(=O)[C@H](CCC(N)=O)NC(=O)[C@@H](NC(=O)[C@H](Cc1ccccc1)NC(=O)[C@H](CC(=O)O)NC(=O)[C@H](CCC(N)=O)NC(=O)[C@H](C)NC(=O)[C@H](CCCNC(=N)N)NC(=O)[C@H](CCCNC(=N)N)NC(=O)C(C)(C)NC(=O)[C@H](CC(=O)O)NC(=O)[C@H](CC(C)C)NC(=O)[C@H](Cc1ccncc1)NC(=O)[C@H](CCCCN)NC(=O)[C@H](CO)NC(=O)[C@H](Cc1ccncc1)NC(=O)[C@H](CC(=O)O)NC(=O)[C@H](CO)NC(=O)[C@@H](NC(=O)[C@H](Cc1ccncc1)NC(=O)[C@@H](NC(=O)CNC(=O)[C@H](CCC(N)=O)NC(=O)[C@H](CO)NC(=O)[C@@H](N)Cc1cnc[nH]1)[C@@H](C)O)[C@@H](C)O)C(C)C)C(=O)N[C@@H](CC(N)=O)C(=O)N[C@H](C(=O)O)[C@@H](C)O`, the results for the solubility in series [1] and in series [2] were > 15 mg/mL and “Soluble”, respectively.

In the case of `CSCC[C@H](NC(=O)[C@H](CC(C)C)NC(=O)[C@H](Cc1c[nH]c2ccccc12)NC(=O)[C@H](CCC(N)=O)NC(=O)[C@@H](NC(=O)[C@H](Cc1ccccc1)NC(=O)[C@H](CC(=O)O)NC(=O)[C@H](CCC(N)=O)NC(=O)[C@H](C)NC(=O)[C@H](CCCNC(=N)N)NC(=O)[C@H](CCCNC(=N)N)NC(=O)C(C)(C)NC(=O)[C@H](CC(=O)O)NC(=O)[C@H](CC(C)C)NC(=O)[C@H](Cc1ccc(O)cc1)NC(=O)[C@H](CCCCN)NC(=O)[C@H](CO)NC(=O)[C@H](Cc1ccc(O)cc1)NC(=O)[C@H](CC(=O)O)NC(=O)[C@H](CO)NC(=O)[C@@H](NC(=O)[C@H](Cc1cccnc1)NC(=O)[C@@H](NC(=O)CNC(=O)[C@H](CCC(N)=O)NC(=O)[C@H](CO)NC(=O)[C@@H](N)Cc1cnc[nH]1)[C@@H](C)O)[C@@H](C)O)C(C)C)C(=O)N[C@@H](CC(N)=O)C(=O)N[C@H](C(=O)O)[C@@H](C)O`, the solubility in series [1] was > 1 mg/mL.

As to `CSCC[C@H](NC(=O)[C@H](CC(C)C)NC(=O)[C@H](Cc1c[nH]c2ccccc12)NC(=O)[C@H](CCC(N)=O)NC(=O)[C@@H](NC(=O)[C@H](Cc1ccccc1)NC(=O)[C@H](CC(=O)O)NC(=O)[C@H](CCC(N)=O)NC(=O)[C@H](C)NC(=O)[C@H](CCCNC(=N)N)NC(=O)[C@H](CCCNC(=N)N)NC(=O)C(C)(C)NC(=O)[C@H](CC(=O)O)NC(=O)[C@H](CC(C)C)NC(=O)[C@H](Cc1ccc(O)cc1)NC(=O)[C@H](CCCCN)NC(=O)[C@H](CO)NC(=O)[C@H](Cc1cccnc1)NC(=O)[C@H](CC(=O)O)NC(=O)[C@H](CO)NC(=O)[C@@H](NC(=O)[C@H](Cc1ccccc1)NC(=O)[C@@H](NC(=O)CNC(=O)[C@H](CCC(N)=O)NC(=O)[C@H](CO)NC(=O)[C@@H](N)Cc1cnc[nH]1)[C@@H](C)O)[C@@H](C)O)C(C)C)C(=O)N[C@@H](CC(N)=O)C(=O)N[C@H](C(=O)O)[C@@H](C)O`, the solubility in series [1] was > 1 mg/mL.

As to GLUCAGON, in the series on Rattus norvegicus [3], the outcome was inactive. The outcome with Rattus norvegicus [4] and in the series with Rattus norvegicus [5] was Active.

For `CSCC[C@H](NC(=O)[C@H](CC(C)C)NC(=O)[C@H](Cc1c[nH]c2ccccc12)NC(=O)[C@H](CCC(N)=O)NC(=O)[C@@H](NC(=O)[C@H](Cc1ccccc1)NC(=O)[C@H](CC(=O)O)NC(=O)[C@H](CCC(N)=O)NC(=O)[C@H](C)NC(=O)[C@H](CCCNC(=N)N)NC(=O)[C@H](CCCNC(=N)N)NC(=O)C(C)(C)NC(=O)[C@H](CC(=O)O)NC(=O)[C@H](CC(C)C)NC(=O)[C@H](Cc1cccnc1)NC(=O)[C@H](CCCCN)NC(=O)[C@H](CO)NC(=O)[C@H](Cc1cccnc1)NC(=O)[C@H](CC(=O)O)NC(=O)[C@H](CO)NC(=O)[C@@H](NC(=O)[C@H](Cc1cccnc1)NC(=O)[C@@H](NC(=O)CNC(=O)[C@H](CCC(N)=O)NC(=O)[C@H](CO)NC(=O)[C@@H](N)Cc1cnc[nH]1)[C@@H](C)O)[C@@H](C)O)C(C)C)C(=O)N[C@@H](CC(N)=O)C(=O)N[C@H](C(=O)O)[C@@H](C)O`, the solubility in series [1] is > 15 mg/mL; in series [2] it was “Soluble”. In addition, the result in the series with Sus scrofa, with Rattus norvegicus [4] and in the series with Rattus norvegicus [5] was Active. In the series on Rattus norvegicus [3], the result was inactive. Besides, the Activity in series [6] came to 82%.

On to `CSCC[C@H](NC(=O)[C@H](CC(C)C)NC(=O)[C@H](Cc1c[nH]c2ccccc12)NC(=O)[C@H](CCC(N)=O)NC(=O)[C@@H](NC(=O)[C@H](Cc1ccccc1)NC(=O)[C@H](CC(=O)O)NC(=O)[C@H](CCC(N)=O)NC(=O)[C@H](C)NC(=O)[C@H](CCCNC(=N)N)NC(=O)[C@H](CCCNC(=N)N)NC(=O)C(C)(C)NC(=O)[C@H](CC(=O)O)NC(=O)[C@H](CC(C)C)NC(=O)[C@H](Cc1ccncc1)NC(=O)[C@H](CCCCN)NC(=O)[C@H](CO)NC(=O)[C@H](Cc1ccc(O)cc1)NC(=O)[C@H](CC(=O)O)NC(=O)[C@H](CO)NC(=O)[C@@H](NC(=O)[C@H](Cc1ccccc1)NC(=O)[C@@H](NC(=O)CNC(=O)[C@H](CCC(N)=O)NC(=O)[C@H](CO)NC(=O)[C@@H](N)Cc1cnc[nH]1)[C@@H](C)O)[C@@H](C)O)C(C)C)C(=O)N[C@@H](CC(N)=O)C(=O)N[C@H](C(=O)O)[C@@H](C)O`, for which the solubility in series [1] was > 1 mg/mL.

The record behind these values is ChEMBL document CHEMBL4431340, “Pyridyl-alanine as a Hydrophilic, Aromatic Element in Peptide Structural Optimization” (J Med Chem, 2016).
